Reference: ChEMBL document CHEMBL1131615, “Synthesis and tyrosine kinase inhibitory activity of a series of 2-amino-8H-pyrido[2,3-d]pyrimidines: identification of potent, selective platelet-derived growth factor receptor tyrosine kinase inhibitors” (J Med Chem, 1998)
Values belong to the molecule of their own block, whether it stands above or below them.

Experiments:
[1] = target: T1, Platelet-derived growth factor receptor (PDGFr) (Rattus norvegicus, UniProt P20786+Q05030); assay: Inhibition of PDGF-stimulated Platelet-derived growth factor receptor autophosphorylation in rat aortic vascular smooth muscle cells (RAVSMCs) after 2 hr
[2] = target: T1, Platelet-derived growth factor receptor (PDGFr); assay: Inhibition of PDGF-stimulated Platelet-derived growth factor receptor autophosphorylation in C6 rat glioma cells after 2 hr; type: cell-based
[3] = target: Fibroblast growth factor receptor (Mus musculus, UniProt P21803+Q03142+P16092+Q61851); assay: Inhibition of mouse fibroblast growth factor receptor tyrosine kinase (FGFr); type: protein assay
[4] = target: Platelet-derived growth factor receptor (Mus musculus, UniProt P05622+P26618); assay: Inhibition against of platelet-derived growth factor receptor (PDGFr)
[5] = target: Proto-oncogene tyrosine-protein kinase Src (Mus musculus, UniProt P05480); assay: Inhibition of mouse c-Src tyrosine kinase
Rattus norvegicus [6] = assay: Compound was tested for area under concentration -time curve from time 0 to time of last detectable concentration in three male Wistar rats at a single 5 mg/kg oral gavage dose; type: ADME, organism-based; set-up: dose 5 mg/kg, route oral; settings: in vivo
Method in brief: (§1)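 Single 5 mg/kg oral gavage dose given to three male Wistar rats, in 17% PEG 400/83% methylcellulose (0.5%). Heparinized plasma was taken by jugular vein cannula from 0 to 48 h; lower limit of quantitation was 10 ng/mL. Noncompartmental analysis: t1/2 = 0.693/λz (log-linear terminal regression); AUC by trapezoidal rule, extrapolated to infinity.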

C6 [7] = assay: Inhibition of rat C6 glioma cell proliferation in sulforhodamine B assay; type: functional, cell-based
Method in brief: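 C6 rat glioma cells cultured 4 days with a range of compound concentrations; growth read by sulforhodamine B staining, giving IC50.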

C6 [8] = assay: Ratio of treated/control C6 glioma cell tumor mass at 40 mg/kg peroral dose, days 1-15 administration; type: functional; settings: route oral
Method in brief: (§2)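 Nude mouse sc axillary tumor-fragment xenografts implanted on day 0 (6-8 treated, 12 controls), with oral dosing on the stated schedule. T/C = median treated tumor mass / median control tumor mass × 100%, on the last therapy day.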

[9] = Compound was tested for apparent terminal phase elimination half life in three male Wistar rats at a single 5 mg/kg oral gavage dose; type: ADME, organism-based; set-up: dose 5 mg/kg, route oral; settings: rat, in vivo; method in brief: as §1
DU-145 [10] = assay: Delay between treated (T) and control (C) DU-145 cell tumors reaching 750 mg at 48 mg/kg peroral dose, days 16-20,23-27,30-34 administration; type: functional; settings: route oral
Method in brief: (§3)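 Nude mice (18-22 g), randomized, implanted sc in the right axilla on day 0 with tumor fragments maintained by serial passage in nude mice. Tumors were C6 rat glioma, NIH 3T3 transfected with human PDGF ββ, or DU-145 prostate. At least 6 mice per group, 12 controls. Oral dosing by average cage weight on the stated days.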

C6 [11] = assay: C6 glioma 3-day proliferation followed by soft agar growth without treatment; type: functional, cell-based; settings: Rattus norvegicus, C6, 72 h
Method in brief: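 C6 rat glioma cells exposed to a range of compound concentrations for 3 days in culture, then cloned in soft agar with drug removed. IC50 derived.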

DU-145 [12] = assay: Ratio of treated/control DU-145 cell tumor mass at 48 mg/kg peroral dose, days 16-20, 23-27, 30-34 administration; type: functional; settings: route oral; method in brief: as §2
DU-145 [13] = assay: Net reduction in DU-145 cell tumor burden after 48 mg/kg peroral dose, days 16-20,23-27,30-34 administration; type: functional; settings: route oral
Method in brief: (§4)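 Tumor lines (C6 rat glioma; NIH 3T3 fibroblasts transfected with human PDGF-ββ; DU-145 prostatic adenocarcinoma) were kept by serial passage in nude mice. Randomized nude mice weighing 18-22 g received sc tumor fragments in the right axilla on day 0, with at least 6 per treated group and 12 controls. Oral dosing was based on average cage weight. Net cell kill is given as log10.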

Rattus norvegicus [14] = assay: Compound was tested for area under concentration -time curve from time 0 to time infinity in three male Wistar rats at a single 5 mg/kg oral gavage dose; type: ADME, organism-based; set-up: dose 5 mg/kg, route oral; settings: in vivo; method in brief: as §1
C6 [15] = assay: Delay between treated (T) and control (C) C6 glioma cell tumors reaching 750 mg at 40 mg/kg peroral dose, days 1-15 administration; type: functional; settings: route oral; method in brief: as §3
C6 [16] = assay: Weight change after 40 mg/kg peroral dose, days 1-15 treatment of C6 glioma cell tumor; type: functional; settings: route oral; method in brief: as §3
DU-145 [17] = assay: Weight change after 48 mg/kg peroral dose, days 16-20,23-27,30-34 treatment of DU-145 cell tumor
Mus musculus [18] = assay: Ratio of treated/control PDGF-transfected cell tumor mass at 20 mg/kg peroral dose, days 1-15 administration; type: functional; settings: route oral; method in brief: as §2
Mus musculus [19] = assay: Delay between treated (T) and control (C) PDGF-transfected cell tumors reaching 750 mg at 20 mg/kg peroral dose, days 1-15 administration; type: functional; settings: route oral; method in brief: as §3
[20] = Compound was tested for maximum observed concentration in three male Wistar rats at a single 5 mg/kg oral gavage dose; type: ADME, organism-based; set-up: dose 5 mg/kg, route oral; settings: rat, in vivo; method in brief: as §1
C6 [21] = assay: Net reduction in C6 glioma cell tumor burden after 40 mg/kg peroral dose, days 1-15 administration; type: functional; settings: route oral; method in brief: as §4
[22] = Compound was tested for time to reach Cmax in three male Wistar rats at a single 5 mg/kg oral gavage dose.; type: ADME, organism-based; set-up: dose 5 mg/kg, route oral; settings: rat, in vivo; method in brief: as §1
Mus musculus [23] = assay: Net reduction in PDGF-transfected cell tumor burden after 20 mg/kg peroral dose, days 1-15 administration; type: functional; settings: route oral; method in brief: as §4
Mus musculus [24] = assay: Weight change after 20 mg/kg peroral dose, days 1-15 treatment of PDGF-transfected cell tumor; type: functional, organism-based; set-up: dose 20 mg/kg; method in brief: as §3
C6 [25] = assay: C6 glioma 3-day proliferation followed by soft agar growth with continuous treatment; type: functional, cell-based; settings: Rattus norvegicus, C6, 72 h
Method in brief: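 C6 rat glioma cells exposed to a range of compound concentrations for 3 days in culture, then cloned in soft agar with drug kept present throughout colony growth. IC50 derived.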

Rattus norvegicus [26] = assay: Compound was tested for area under concentration -time curve from time 0 to time infinity in three male Wistar rats at a single 5 mg/kg oral gavage dose.; type: ADME, organism-based; set-up: dose 5 mg/kg, route oral; settings: in vivo; method in brief: as §1

Chain of Proto-oncogene tyrosine-protein kinase Src (P05480 2-535 limits assumed): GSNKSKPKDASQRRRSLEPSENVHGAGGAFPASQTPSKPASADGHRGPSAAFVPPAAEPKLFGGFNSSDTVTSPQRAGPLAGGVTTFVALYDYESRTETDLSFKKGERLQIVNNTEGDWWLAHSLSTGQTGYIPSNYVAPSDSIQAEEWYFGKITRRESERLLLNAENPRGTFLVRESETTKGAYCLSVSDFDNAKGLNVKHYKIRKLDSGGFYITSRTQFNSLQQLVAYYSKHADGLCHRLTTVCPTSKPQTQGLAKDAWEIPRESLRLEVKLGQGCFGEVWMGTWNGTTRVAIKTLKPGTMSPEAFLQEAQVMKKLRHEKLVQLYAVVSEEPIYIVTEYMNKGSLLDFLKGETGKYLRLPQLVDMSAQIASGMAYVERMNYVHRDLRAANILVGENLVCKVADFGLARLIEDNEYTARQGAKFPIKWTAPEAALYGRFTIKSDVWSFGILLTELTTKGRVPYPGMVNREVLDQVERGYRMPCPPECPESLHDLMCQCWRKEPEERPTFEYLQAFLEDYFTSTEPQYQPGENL

Compound: CCn1c(=O)c(-c2ccccc2)cc2cnc(Nc3ccccc3)nc21
IC50 [1]: 4.6 nM
IC50 [2]: > 25 nM
IC50 [3]: 1500 nM
IC50 [4]: 180 nM
IC50 [5]: 1800 nM

Compound: CCN(CC)CCOc1ccc(Nc2ncc3cc(-c4ccccc4)c(=O)n(C)c3n2)cc1
IC50 [3]: 350 nM
IC50 [4]: 42 nM
IC50 [5]: 140 nM

Compound: CCN(CC)CCOc1ccc(Nc2ncc3cc(-c4ccccc4)c(=O)n(CC)c3n2)cc1
AUC (Rattus norvegicus [6]): 525 ng·h/mL
IC50 (C6 [7]): 1200 nM
T/C (C6 [8]): 0%
half-life [9]: 6.65 h
T-C (DU-145 [10]): 11.4 days
IC50 (C6 [11]): 150 nM
IC50 [2]: 3 nM
T/C (DU-145 [12]): 40%
Net log cell kill (DU-145 [13]): -0.4
AUC (Rattus norvegicus [14]): 828 ng·h/mL
T-C (C6 [15]): 9.6 days
Weight change (C6 [16]): -0.7 g
Weight change (DU-145 [17]): Weight gain
T/C (Mus musculus [18]): 1%
T-C (Mus musculus [19]): 6.9 days
Cmax [20]: 78.3 ng/mL
IC50 [3]: 88 nM
IC50 [4]: 31 nM
Net log cell kill (C6 [21]): -0.3
IC50 [5]: 31 nM
Tmax [22]: 2.67 h
Net log cell kill (Mus musculus [23]): -1.2
Weight change (Mus musculus [24]): Weight gain
IC50 (C6 [25]): 120 nM

Compound: Cn1c(=O)c(-c2ccccc2)cc2cnc(Nc3ccncc3)nc21
IC50 [3]: 4700 nM
IC50 [4]: 320 nM
IC50 [5]: 470 nM

Compound: CNc1ncc2cc(-c3ccsc3)c(=O)n(C)c2n1
IC50 [3]: > 50000 nM
IC50 [4]: > 50000 nM
IC50 [5]: > 50000 nM

Compound: Cn1c(=O)c(-c2c(Cl)cccc2Cl)cc2cnc(N)nc21
IC50 [3]: 1300 nM
IC50 [4]: 3800 nM
IC50 [5]: 260 nM

Compound: Cn1c(=O)c(-c2ccsc2)cc2cnc(Nc3ccccc3)nc21
IC50 [3]: > 50000 nM
IC50 [4]: 800 nM
IC50 [5]: 8100 nM

Compound: COC(=O)Cn1c(=O)c(-c2c(Cl)cccc2Cl)cc2cnc(N)nc21
IC50 [3]: 1700 nM
IC50 [4]: 5000 nM
IC50 [5]: 340 nM

Compound: Nc1ncc2cc(-c3c(Cl)cccc3Cl)c(=O)n(CCCOCc3ccccc3)c2n1
IC50 [3]: 3200 nM
IC50 [4]: 6800 nM
IC50 [5]: 1400 nM

Compound: Cn1c(=O)c(-c2ccsc2)cc2cnc(Nc3ccncc3)nc21
IC50 [3]: 22600 nM
IC50 [4]: 480 nM
IC50 [5]: 1700 nM

Compound: CC(C)Cn1c(=O)c(-c2c(Cl)cccc2Cl)cc2cnc(N)nc21
IC50 [3]: 500 nM
IC50 [4]: 1600 nM
IC50 [5]: 890 nM

Compound: Nc1ncc2cc(-c3c(Cl)cccc3Cl)c(=O)n(CC(=O)O)c2n1
IC50 [3]: 7900 nM
IC50 [4]: > 50000 nM
IC50 [5]: > 50000 nM

Compound: CCN(CC)CCOc1ccc(Nc2ncc3cc(-c4c(Cl)cccc4Cl)c(=O)n(CC)c3n2)cc1
IC50 [3]: 30 nM
IC50 [4]: 150 nM
IC50 [5]: 17 nM

Compound: Nc1ncc2cc(-c3c(Cl)cccc3Cl)c(=O)n(Cc3ccncc3)c2n1
IC50 [4]: 1200 nM
IC50 [5]: 630 nM

Compound: Cn1c(=O)c(-c2ccccc2)cc2cnc(Nc3ccccc3)nc21
IC50 [3]: 5000 nM
IC50 [4]: 290 nM
IC50 [5]: 2400 nM

Compound: CCCn1c(=O)c(-c2c(Cl)cccc2Cl)cc2cnc(N)nc21
IC50 [3]: 510 nM
IC50 [4]: 1200 nM
IC50 [5]: 630 nM

Compound: CC(C)(C)OC(=O)Cn1c(=O)c(-c2c(Cl)cccc2Cl)cc2cnc(N)nc21
IC50 [3]: 1700 nM
IC50 [4]: 7200 nM
IC50 [5]: 560 nM

Compound: Nc1ncc2cc(-c3c(Cl)cccc3Cl)c(=O)n(Cc3ccccc3)c2n1
IC50 [3]: 1400 nM
IC50 [4]: 4200 nM
IC50 [5]: 160 nM

Compound: CCn1c(=O)c(-c2ccsc2)cc2cnc(Nc3ccccc3)nc21
IC50 [2]: > 25 nM
IC50 [3]: > 50000 nM
IC50 [4]: 410 nM
IC50 [5]: 41000 nM

Further lines, with some results ahead:

IC50 [3]: 580 nM
IC50 [4]: 1200 nM
IC50 [5]: 330 nM
Compound: CCCCn1c(=O)c(-c2c(Cl)cccc2Cl)cc2cnc(N)nc21

IC50 [3]: > 50000 nM
IC50 [4]: > 50000 nM
IC50 [5]: > 50000 nM
Compound: Cn1c(=O)c(-c2ccc(-c3ccccc3)cc2)cc2cnc(Nc3ccccc3)nc21

IC50 [3]: 370 nM
IC50 [4]: 1100 nM
IC50 [5]: 180 nM
Compound: Nc1ncc2cc(-c3c(Cl)cccc3Cl)c(=O)n(CCCO)c2n1

IC50 [3]: > 50000 nM
IC50 [4]: 24400 nM
IC50 [5]: > 50000 nM
Compound: Cn1c(=O)c(-c2ccsc2)cc2cnc(N)nc21

AUC (Rattus norvegicus [6]): 4760 ng·h/mL
half-life [9]: 3.72 h
IC50 [2]: 58 nM
AUC (Rattus norvegicus [26]): 5240 ng·h/mL
Cmax [20]: 730 ng/mL
IC50 [3]: 1100 nM
IC50 [4]: 74 nM
IC50 [5]: 410 nM
Tmax [22]: 1.5 h
Compound: CCn1c(=O)c(-c2ccccc2)cc2cnc(Nc3ccncc3)nc21
IC50 (C6 [7]): 7200 nM
IC50 (C6 [11]): 13200 nM
IC50 (C6 [25]): 4900 nM

IC50 [3]: 880 nM
IC50 [4]: 1800 nM
IC50 [5]: 50 nM
Compound: CN(C)CCCn1c(=O)c(-c2c(Cl)cccc2Cl)cc2cnc(N)nc21

IC50 [3]: > 50000 nM
IC50 [4]: 950 nM
IC50 [5]: > 50000 nM
Compound: Cn1c(=O)c(-c2cccs2)cc2cnc(Nc3ccccc3)nc21

IC50 [4]: 980 nM
IC50 [5]: 160 nM
Compound: CCn1c(=O)c(-c2c(Cl)cccc2Cl)cc2cnc(N)nc21

IC50 [1]: 54 nM
IC50 [3]: 2900 nM
IC50 [4]: 54 nM
IC50 [5]: 210 nM
Compound: CCN(CC)CCOc1ccc(Nc2ncc3cc(-c4ccsc4)c(=O)n(C)c3n2)cc1
